Assay [1] deals with T1, Estrogen receptor (Homo sapiens) (UniProt P03372).
T1 sequence (whole entry): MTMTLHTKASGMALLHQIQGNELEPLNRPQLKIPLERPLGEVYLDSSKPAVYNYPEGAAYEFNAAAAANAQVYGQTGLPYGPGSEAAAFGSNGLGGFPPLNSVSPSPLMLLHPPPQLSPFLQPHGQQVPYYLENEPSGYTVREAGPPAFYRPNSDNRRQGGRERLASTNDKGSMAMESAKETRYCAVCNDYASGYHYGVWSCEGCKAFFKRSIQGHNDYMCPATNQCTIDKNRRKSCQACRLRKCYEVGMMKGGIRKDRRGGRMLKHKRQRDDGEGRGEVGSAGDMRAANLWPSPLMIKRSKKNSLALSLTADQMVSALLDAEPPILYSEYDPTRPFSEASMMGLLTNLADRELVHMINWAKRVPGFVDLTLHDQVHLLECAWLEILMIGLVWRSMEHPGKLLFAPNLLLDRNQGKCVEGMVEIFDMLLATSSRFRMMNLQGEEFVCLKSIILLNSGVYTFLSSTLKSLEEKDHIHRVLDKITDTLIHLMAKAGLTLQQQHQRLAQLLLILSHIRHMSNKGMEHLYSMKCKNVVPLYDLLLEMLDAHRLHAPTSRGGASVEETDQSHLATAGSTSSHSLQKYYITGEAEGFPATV
Briefly: Displacement of [3H]estradiol from full-length human estrogen receptor alpha assessed as relative binding affinity by radiometric assay relative to estradiol. On the technique in general: Displacement assays read how much labelled ligand stays bound in the presence of the test substance.

Assay [2] deals with Estrogen receptor beta (Homo sapiens) (UniProt Q92731). The assay can be described thus: Displacement of [3H]estradiol from full-length human estrogen receptor beta assessed as relative binding affinity by radiometric assay relative to estradiol.
The species named for the next assay is Homo sapiens. The assay can be described thus: Ratio of relative binding affinity for human ERbeta to relative binding affinity for human ERalpha.
The subject of assay [3] is MCF7. Briefly: Down regulation of ERalpha expression in human MCF7 cell cytoplasmic fraction at 1 uM after 16 hrs by Western blotting. Format: functional, cell-based. The gist of the method: (§1)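 MCF-7 cells steroid-depleted five days in phenol red-free medium with 5% charcoal-dextran-treated calf serum, grown to ~80% confluency, then given 1 μM compound or 0.1% EtOH vehicle for 16 h. Cytoplasmic, nuclear, matrix and insoluble fractions or whole-cell lysate prepared. Western blot with anti-ERα (F10) and infrared detection; Sp1 serves as loading reference.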
(Immunoblotting shows a protein as a band on a membrane.)

For assay [4], the system named is MCF7. The assay can be described thus: Down regulation of ERalpha expression in human MCF7 cell nuclear fraction at 1 uM after 16 hrs by Western blotting. Format: functional, cell-based. The gist of the method:
as §1

Assay [5] deals with MCF7. The assay can be described thus: Down regulation of ERalpha expression in human MCF7 cell matrix fraction at 1 uM after 16 hrs by Western blotting. Format: functional, cell-based. The gist of the method:
as §1

The subject of assay [6] is MCF7. The assay can be described thus: Down regulation of ERalpha expression in human MCF7 cell insoluble fraction at 1 uM after 16 hrs by Western blotting. Format: functional, cell-based. The gist of the method: as §1
For assay [7], the system named is MCF7. The assay can be described thus: Down regulation of ERalpha expression in human MCF7 cell whole cell extract at 1 uM after 16 hrs by Western blotting. Format: functional, cell-based. The gist of the method:
as §1

In assay [8] the test system is MCF7. Briefly: Down regulation of ERalpha expression in human MCF7 cell cytoplasmic fraction at 1 uM treated 16 hrs before estradiol challenge measured after 4 hrs by Western blotting in presence of 1 nM estradiol. Format: functional, cell-based. The gist of the method: (§2)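 Steroid-depleted MCF-7 cells (5 d, 5% charcoal-dextran calf serum, phenol red-free medium) exposed 16 h to 1 μM compound, then 1 nM estradiol added for 4 h before fractionation into cytoplasmic, nuclear, matrix, insoluble or whole-cell extracts. ERα detected by Western blot with F10 antibody; Sp1 used as loading reference.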

Assay [9] relates to MCF7. The assay can be described thus: Down regulation of ERalpha expression in human MCF7 cell nuclear fraction at 1 uM treated 16 hrs before estradiol challenge measured after 4 hrs by Western blotting in presence of 1 nM estradiol. Format: functional, cell-based. The gist of the method: as §2
Assay [10] relates to MCF7. Briefly: Down regulation of ERalpha expression in human MCF7 cell matrix fraction at 1 uM treated 16 hrs before estradiol challenge measured after 4 hrs by Western blotting in presence of 1 nM estradiol. Format: functional, cell-based. A digest of the protocol: as §2
Assay [11] relates to MCF7. Briefly: Down regulation of ERalpha expression in human MCF7 cell insoluble fraction at 1 uM treated 16 hrs before estradiol challenge measured after 4 hrs by Western blotting in presence of 1 nM estradiol. Format: functional, cell-based. A digest of the protocol:
as §2

Assay [12] relates to MCF7. The assay can be described thus: Down regulation of ERalpha expression in human MCF7 cell whole cell extract at 1 uM treated 16 hrs before estradiol challenge measured after 4 hrs by Western blotting in presence of 1 nM estradiol. Format: functional, cell-based. The gist of the method:
as §2

Assay [13] addresses T1, Estrogen receptor (Homo sapiens). The assay can be described thus: Effect on ERalpha-mediated transcriptional activity in human MCF7 cells assessed as reduction of estradiol-induced activation of pS2 mRNA expression at 1 uM treated 16 hrs before estradiol challenge measured after 4 hrs by RT-PCR analysis. Format: cell-based. A digest of the protocol: (§3)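 MCF-7 cells steroid-depleted seven days in phenol red-free medium with 5% charcoal-dextran calf serum, grown to ~80% confluency, then given 1 μM compound 16 h followed by 0.1% ethanol vehicle or 1 nM estradiol for 4 h. Total RNA reverse transcribed and target mRNA quantified by real-time PCR. Repeated-measures one-way ANOVA with Tukey test.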

Assay [14] has the same target. The assay can be described thus: Effect on ERalpha-mediated transcriptional activity in human MCF7 cells assessed as reduction of estradiol-induced activation of progesterone receptor mRNA expression at 1 uM treated 16 hrs before estradiol challenge measured after 4 hrs by RT-PCR analysis. Format: cell-based. The gist of the method:
as §3

Assay [15] shares this target. The assay can be described thus: Effect on ERalpha-mediated transcriptional activity in human MCF7 cells assessed as reduction of estradiol-induced activation of carbonic anhydrase 12 mRNA expression at 1 uM treated 16 hrs before estradiol challenge measured after 4 hrs by RT-PCR analysis. Format: cell-based. The gist of the method:
as §3

Activity calls are given as the source filed them. No cut-off for these calls is given here.

Sequence of Estrogen receptor beta (Homo sapiens) (Q92731 whole entry): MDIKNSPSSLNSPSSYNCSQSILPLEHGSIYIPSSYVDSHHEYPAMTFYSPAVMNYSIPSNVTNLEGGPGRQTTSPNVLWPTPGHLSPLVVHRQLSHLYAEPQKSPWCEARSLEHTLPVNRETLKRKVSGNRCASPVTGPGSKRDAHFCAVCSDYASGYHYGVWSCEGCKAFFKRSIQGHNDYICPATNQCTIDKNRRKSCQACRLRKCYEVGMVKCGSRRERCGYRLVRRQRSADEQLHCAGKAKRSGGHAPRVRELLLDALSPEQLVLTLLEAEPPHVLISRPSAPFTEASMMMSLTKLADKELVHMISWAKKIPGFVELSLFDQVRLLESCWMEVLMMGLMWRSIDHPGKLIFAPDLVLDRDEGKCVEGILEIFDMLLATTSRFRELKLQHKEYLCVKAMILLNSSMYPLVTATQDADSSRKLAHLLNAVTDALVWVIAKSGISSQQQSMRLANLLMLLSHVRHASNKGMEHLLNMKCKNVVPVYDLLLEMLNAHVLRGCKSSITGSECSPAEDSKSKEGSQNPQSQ

Take `O=C(O)CC/C=C/c1ccc(C(=C2C3CCCC2CCC3)c2ccc(O)cc2)cc1`: the relative binding affinity (RBA) in [1] came out at 13.1; in assay [2], 24.6. For the same compound, the Ratio in the assay listed under Homo sapiens amounted to 1.9.

Regarding `Oc1ccc(C(=C2CCCCC2)c2ccc(O)cc2)cc1`, the relative binding affinity (RBA) in [1] came out at 68; in assay [2] it was 334.

Regarding `COP(=O)(O)/C=C/c1ccc(C(=C2C3CCCC2CCC3)c2ccc(O)cc2)cc1`, the values for the relative binding affinity (RBA) in [1] and in [2] were 7.5 and 7.7, respectively. Besides, the Ratio in the assay filed under Homo sapiens is 1.

Consider `O=C(O)CCCCCCCCCCOc1ccc(C(=C2C3CCCC2CCC3)c2ccc(O)cc2)cc1`, for which the outcome in the assay with MCF7 [3], in the assay with MCF7 [4], in the assay with MCF7 [5], in the assay on MCF7 [6] and in the assay on MCF7 [7] was inactive.

As for `CCC(=C(c1ccc(O)cc1)c1ccc(/C=C/C(=O)O)cc1)c1ccccc1`, the result in the assay on MCF7 [3], in the assay on MCF7 [8], in the assay with MCF7 [9], with MCF7 [10], in the assay on MCF7 [11] and in the assay on MCF7 [12] was Active. Further, the result in assay [13], in assay [14] and in assay [15] was Active. In addition, the result with MCF7 [4], in the assay on MCF7 [5], in the assay on MCF7 [6] and in the assay with MCF7 [7] was inactive.

On to `O=C(O)/C=C/c1ccc(C(=C2C3CCCC2CCC3)c2ccc(O)cc2)cc1`, for which the outcome with MCF7 [3], in the assay on MCF7 [8], with MCF7 [9], with MCF7 [10], with MCF7 [11] and with MCF7 [12] was Active. Moreover, the outcome in assay [13], in assay [14] and in assay [15] was Active. In addition, the outcome with MCF7 [4], in the assay with MCF7 [5], in the assay with MCF7 [6] and in the assay on MCF7 [7] was inactive.

Regarding `O=C(O)CCC/C=C/c1ccc(C(=C2C3CCCC2CCC3)c2ccc(O)cc2)cc1`, the values for the relative binding affinity (RBA) in assay [1] and in [2] were 38.5 and 62.8, respectively. Further, in the assay listed under Homo sapiens, the Ratio is 1.6.

On to `O=C(O)CCCC/C=C/c1ccc(C(=C2C3CCCC2CCC3)c2ccc(O)cc2)cc1`, for which the relative binding affinity (RBA) in [1] worked out at 87.4; in assay [2], 81.1. Also, in the assay filed under Homo sapiens, the Ratio was determined as 0.93. The result in the assay on MCF7 [3], in the assay on MCF7 [4], with MCF7 [5], in the assay on MCF7 [6] and in the assay with MCF7 [7] was inactive.

As to `C[C@]12CC[C@@H]3c4ccc(O)cc4C[C@@H](CCCCCCCCC[S+]([O-])CCCC(F)(F)C(F)(F)F)[C@H]3[C@@H]1CC[C@@H]2O` (stereo partly drawn), the outcome in the assay on MCF7 [3], in the assay with MCF7 [4], in the assay with MCF7 [5], with MCF7 [6] and in the assay with MCF7 [7] was Active.

Take `O=C(O)/C=C/c1ccc(C(=C2CCCCC2)c2ccc(O)cc2)cc1`: the outcome in the assay with MCF7 [3], in the assay on MCF7 [4], in the assay on MCF7 [5], in the assay on MCF7 [6] and with MCF7 [7] was inactive. In addition, the result in the assay with MCF7 [8], with MCF7 [9], in the assay on MCF7 [10], with MCF7 [11] and in the assay with MCF7 [12] was Active.

`O=C(O)C/C=C/c1ccc(C(=C2C3CCCC2CCC3)c2ccc(O)cc2)cc1`: the relative binding affinity (RBA) in assay [1] amounted to 9; in assay [2], 23.1. For the same compound, in the assay filed under Homo sapiens, the Ratio is 2.6.
